What was measured:
Histamine H3 receptor = Histamine H3 receptor (Homo sapiens, UniProt Q9Y5N1); assay: Displacement of [3H]-N-alpha-methylhistamine from human recombinant histamine H3 receptor expressed in HEK cells after 30 mins by scintillation counting; format: cell-based, HEK293
Procedure, shortened: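 P2 membrane pellet from HEK cells expressing recombinant human H3, 3 µg protein per well, in 50 mM Tris–HCl pH 7.4 with 1 nM [3H]N-methylhistamine (82 Ci/mmol). Compound tested at half-log steps across five orders of magnitude. Nonspecific binding defined with 10^-5 M thioperamide. 30 min at 30 °C, then filtration on 0.3% PEI-soaked GF/B filters, three buffer rinses, scintillation counting. Ki from nonlinear least-squares curve fit.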

Cytochrome P450 2C9 = Cytochrome P450 2C9 (Homo sapiens, UniProt P11712); assay: Inhibition of CYP2C9; format: ADME
Procedure, shortened: (§1)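 CYP3A4, 2D6 and 2C9 inhibition tested under both pre-incubation and co-incubation conditions.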

[1] = AUC (0 to 6 hrs) in rat at 10 mg/kg, po; format: ADME, organism-based; design: time < 6 hr, dose 10 mg/kg, route oral; settings: plasma
Procedure, shortened: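 Rat exposure measured after a 10 mg/kg oral dose; AUC taken over 0–6 h, in ng·h/ml.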

[2] = Drug level in mouse brain at 10 mg/kg, po after 4 hrs; format: ADME, organism-based; design: dose 10 mg/kg, route oral; settings: read-out: Drug uptake
Procedure, shortened: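 Mouse brain concentration measured 4 h after a 10 mg/kg oral dose, in ng/g.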

Cytochrome P450 3A4 = Cytochrome P450 3A4 (Homo sapiens, UniProt P08684); assay: Inhibition of CYP3A4; format: ADME; procedure, shortened: as §1
[3] = target: Histamine H3 receptor (Mus musculus) (UniProt P58406); assay: Displacement of [3H]-N-alpha-methylhistamine from histamine H3 receptor in […] mouse cortex after 4 hrs by scintillation counting
Procedure, shortened: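 Ex vivo binding in cortex dissected from individual ICR mice, read at 4 h. Cortex homogenized in ice-cold 50 mM Na2HPO4–KH2PO4 pH 6.8 and frozen at −80 °C for at least 12 h; protein measured by BCA. Homogenate incubated 30 min at room temperature with 1 nM [3H]N-methylhistamine and 0.1% BSA; thioperamide defines nonspecific binding. Quadruplicates, filtered on PEI-presoaked GF/B; specific = total − nonspecific.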

Cytochrome P450 2D6 = Cytochrome P450 2D6 (Homo sapiens, UniProt P10635); assay: Inhibition of CYP2D6; format: ADME; procedure, shortened: as §1
Cytochrome P450 2D6, sequence (P10635 whole entry): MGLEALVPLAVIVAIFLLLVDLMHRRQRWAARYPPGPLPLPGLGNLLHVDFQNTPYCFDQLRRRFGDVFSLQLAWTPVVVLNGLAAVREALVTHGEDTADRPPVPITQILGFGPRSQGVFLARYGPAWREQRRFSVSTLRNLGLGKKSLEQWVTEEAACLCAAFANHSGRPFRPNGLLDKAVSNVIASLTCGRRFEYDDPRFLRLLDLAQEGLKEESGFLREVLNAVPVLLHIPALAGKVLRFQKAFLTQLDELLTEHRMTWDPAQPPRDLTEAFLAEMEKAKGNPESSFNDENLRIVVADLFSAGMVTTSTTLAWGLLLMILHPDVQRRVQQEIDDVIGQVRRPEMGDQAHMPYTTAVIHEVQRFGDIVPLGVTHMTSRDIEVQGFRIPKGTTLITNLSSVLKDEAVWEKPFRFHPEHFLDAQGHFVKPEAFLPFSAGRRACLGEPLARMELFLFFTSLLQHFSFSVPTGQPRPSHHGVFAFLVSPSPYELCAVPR

Cytochrome P450 2C9, sequence (P11712 whole entry): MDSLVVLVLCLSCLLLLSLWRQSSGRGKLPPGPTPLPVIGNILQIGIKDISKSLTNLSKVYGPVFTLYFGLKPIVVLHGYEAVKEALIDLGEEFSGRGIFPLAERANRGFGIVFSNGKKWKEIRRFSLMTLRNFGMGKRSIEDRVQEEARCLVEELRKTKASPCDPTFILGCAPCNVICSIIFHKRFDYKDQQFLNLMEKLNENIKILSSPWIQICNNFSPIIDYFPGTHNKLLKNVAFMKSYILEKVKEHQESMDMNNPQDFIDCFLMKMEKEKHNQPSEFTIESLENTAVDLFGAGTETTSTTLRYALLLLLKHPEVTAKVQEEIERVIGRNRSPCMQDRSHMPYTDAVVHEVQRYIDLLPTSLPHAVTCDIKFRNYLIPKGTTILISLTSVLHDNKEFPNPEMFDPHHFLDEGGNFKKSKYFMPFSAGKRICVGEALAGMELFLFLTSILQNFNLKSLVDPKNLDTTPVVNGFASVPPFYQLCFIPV
Cytochrome P450 3A4, sequence (P08684 whole entry): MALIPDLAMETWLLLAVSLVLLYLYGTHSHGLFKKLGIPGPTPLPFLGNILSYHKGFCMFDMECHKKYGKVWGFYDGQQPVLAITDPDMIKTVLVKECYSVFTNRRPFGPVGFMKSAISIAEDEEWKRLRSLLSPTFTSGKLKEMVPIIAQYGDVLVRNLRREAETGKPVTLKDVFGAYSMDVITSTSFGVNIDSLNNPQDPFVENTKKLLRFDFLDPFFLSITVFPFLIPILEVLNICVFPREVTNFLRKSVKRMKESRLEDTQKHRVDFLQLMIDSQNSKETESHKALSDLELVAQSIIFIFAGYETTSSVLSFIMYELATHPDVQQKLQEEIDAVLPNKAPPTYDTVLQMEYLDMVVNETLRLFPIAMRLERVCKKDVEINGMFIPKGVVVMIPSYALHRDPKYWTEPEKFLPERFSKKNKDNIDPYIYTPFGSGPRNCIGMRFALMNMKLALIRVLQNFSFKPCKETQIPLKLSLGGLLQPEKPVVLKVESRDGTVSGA
Histamine H3 receptor, sequence (Q9Y5N1 whole entry): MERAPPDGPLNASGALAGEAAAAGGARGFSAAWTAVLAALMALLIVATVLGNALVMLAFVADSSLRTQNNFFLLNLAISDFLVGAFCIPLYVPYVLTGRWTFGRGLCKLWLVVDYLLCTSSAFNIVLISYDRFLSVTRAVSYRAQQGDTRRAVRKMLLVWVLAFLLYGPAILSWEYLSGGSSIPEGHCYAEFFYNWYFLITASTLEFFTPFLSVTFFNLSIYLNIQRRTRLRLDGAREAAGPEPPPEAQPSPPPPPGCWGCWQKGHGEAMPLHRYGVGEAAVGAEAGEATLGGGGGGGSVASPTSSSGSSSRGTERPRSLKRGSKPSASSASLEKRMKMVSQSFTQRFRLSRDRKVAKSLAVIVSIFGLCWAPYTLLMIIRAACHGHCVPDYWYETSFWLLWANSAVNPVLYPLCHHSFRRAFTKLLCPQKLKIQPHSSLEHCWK
Histamine H3 receptor (Mus musculus), sequence (P58406 whole entry): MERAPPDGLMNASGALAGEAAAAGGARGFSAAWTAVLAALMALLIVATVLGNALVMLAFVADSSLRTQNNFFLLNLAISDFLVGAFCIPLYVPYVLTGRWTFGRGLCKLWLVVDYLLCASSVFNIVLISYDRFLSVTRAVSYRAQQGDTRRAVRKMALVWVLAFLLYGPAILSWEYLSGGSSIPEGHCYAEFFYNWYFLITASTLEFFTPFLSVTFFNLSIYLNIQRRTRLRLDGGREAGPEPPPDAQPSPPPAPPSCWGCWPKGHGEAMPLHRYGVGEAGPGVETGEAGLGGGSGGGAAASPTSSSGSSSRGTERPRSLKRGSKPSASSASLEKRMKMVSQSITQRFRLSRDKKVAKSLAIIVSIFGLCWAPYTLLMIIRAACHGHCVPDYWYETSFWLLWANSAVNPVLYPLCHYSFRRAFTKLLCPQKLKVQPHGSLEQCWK

Row | SMILES | Ki (Histamine H3 receptor) [nM] | further results
1 | COc1cc(C#N)cc(-c2nnc(N3CCC(N4CCCCC4)CC3)s2)c1 | 12 | 
2 | COc1cccc(-c2nnc(N3CCC(N4CCCCC4)CC3)s2)c1 | 31.9 | 
3 | Fc1ccc(-c2nnc(N3CCC(N4CCCCC4)CC3)s2)cc1 | 39 | 
4 | N#Cc1ccc(-c2nnc(N3CCC(N4CCCCC4)CC3)s2)cc1 | 36.4 | 
5 | Fc1cc(F)cc(-c2nnc(N3CCC(N4CCCCC4)CC3)s2)c1 | 50 | 
6 | Fc1ccccc1-c1nnc(N2CCC(N3CCCCC3)CC2)s1 | 36 | 
7 | Clc1cccc(-c2nnc(N3CCC(N4CCCCC4)CC3)s2)c1 | 49 | 
8 | Cc1cccc(-c2nnc(N3CCC(N4CCCCC4)CC3)s2)n1 | 6.1 | 
9 | N#Cc1cc(C#N)cc(-c2nnc(N3CCC(N4CCCCC4)CC3)s2)c1 | 23 | 
10 | COc1cc(OC)cc(-c2nnc(N3CCC(N4CCCCC4)CC3)s2)c1 | 15 | 
11 | COc1cc(F)cc(-c2nnc(N3CCC(N4CCCCC4)CC3)s2)c1 | 16 | 
12 | Cc1ccc(-c2nnc(N3CCC(N4CCCCC4)CC3)s2)cc1 | 163 | 
13 | COc1ncc(-c2nnc(N3CCC(N4CCCCC4)CC3)s2)s1 | 28 | 
14 | c1ccc(-c2nnc(N3CCC(N4CCCCC4)CC3)s2)cc1 | 80.1 | 
15 | COc1ccc(-c2nnc(N3CCC(N4CCCCC4)CC3)s2)cc1 | 40.1 | 
16 | Clc1ccccc1-c1nnc(N2CCC(N3CCCCC3)CC2)s1 | 69 | 
17 | COc1ccc(-c2nnc(N3CCN(C4CCCC4)CC3)s2)cc1 | 182 | 
18 | COc1cc(Cl)cc(-c2nnc(N3CCC(N4CCCCC4)CC3)s2)c1 | 12 | INH (Cytochrome P450 2C9): > 20 µM; AUC(0-t) at 6 h [1]: 379 ng·h/mL; concentration at 4 h [2]: 9030 ng/g; INH (Cytochrome P450 3A4): > 20 µM; Activity [3]: 90%; INH (Cytochrome P450 2D6): > 20 µM

Row | SMILES | Ki (Histamine H3 receptor) [nM] | further results
19 | CC(=O)c1ccc(-c2nnc(N3CCC(N4CCCCC4)CC3)s2)cc1 | 65 | 
20 | c1n[nH]cc1-c1nnc(N2CCC(N3CCCCC3)CC2)s1 | 192 | 
21 | c1ccc(-c2nnc(N3CCC(N4CCCCC4)CC3)s2)nc1 | 30 | 
22 | O=C(Nc1nnc(N2CCC(N3CCCCC3)CC2)s1)NC1CCCC1 | 48.6 | INH (Cytochrome P450 2C9): > 20 µM; INH (Cytochrome P450 3A4): > 20 µM; INH (Cytochrome P450 2D6): > 20 µM
23 | Cc1ccccc1-c1nnc(N2CCC(N3CCCCC3)CC2)s1 | 36 | 
24 | N#Cc1cccc(-c2nnc(N3CCC(N4CCCCC4)CC3)s2)c1 | 42.6 | 
25 | Cc1cccc(-c2nnc(N3CCC(N4CCCCC4)CC3)s2)c1 | 60 | 
26 | Clc1ccc(-c2nnc(N3CCC(N4CCCCC4)CC3)s2)cc1 | 161 | 
27 | CCN1CCN(c2nnc(-c3ccc(OC)cc3)s2)CC1 | 162 | 
28 | c1cnc(-c2nnc(N3CCC(N4CCCCC4)CC3)s2)nc1 | 103 | 
29 | Clc1cc(Cl)cc(-c2nnc(N3CCC(N4CCCCC4)CC3)s2)c1 | 72 | 
30 | Fc1cccc(-c2nnc(N3CCC(N4CCCCC4)CC3)s2)c1 | 62 | 
31 | CC(=O)c1ccccc1-c1nnc(N2CCC(N3CCCCC3)CC2)s1 | 8.4 | 
32 | CC(=O)c1cccc(-c2nnc(N3CCC(N4CCCCC4)CC3)s2)c1 | 4 | 
33 | COc1cccc(-c2nnc(N3CCC(N4CCCCC4)CC3)s2)n1 | 3.5 | INH (Cytochrome P450 2C9): > 20 µM; concentration at 4 h [2]: 1530 ng/g; INH (Cytochrome P450 3A4): > 20 µM; Activity [3]: 74%; INH (Cytochrome P450 2D6): > 20 µM
34 | COc1ccc(-c2nnc(N3CCN4CCCC4C3)s2)cc1 (stereo not given) | 653 | 
35 | COc1ccccc1-c1nnc(N2CCC(N3CCCCC3)CC2)s1 | 40 | 
36 | COc1ccc(-c2nnc(N3CCC(N4CCCC4)CC3)s2)cc1 | 601 | 

— ChEMBL document CHEMBL1641463, “Discovery of a series of potent arylthiadiazole H(3) antagonists” (Bioorg Med Chem Lett, 2011)
